Experimental data: ChEMBL document CHEMBL1125166, “Kinetic and equilibrium binding studies of amsacrine-4-carboxamides: a class of asymmetrical DNA-intercalating agents which bind by threading through the DNA helix” (J Med Chem, 1990)
“And” between values parts separate entries of the source, which are not always exact repeats. Equal values may be shown once.

Key:
[1] = system: Nucleic Acid; test: (§1) Fraction of the observed equilibrium absorbance change accounted in the kinetic analysis.; format: nucleic-acid assay
Outline: (§2)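 SDS-induced dissociation by stopped flow. Drug–calf thymus DNA complex (400 μM base pairs, 20 μM drug, 0.1 SHE) mixed 1:1 with 20 mM SDS (monomer) at 20 °C. Finals: 200 μM DNA, 10 μM drug, 10 mM SDS; D/P also 0.2. Absorbance followed at the visible maximum. Time constants and % amplitudes obtained from exponential fitting. Fraction = resolved amplitude over equilibrium absorbance change on SDS addition.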

[2] = system: Nucleic Acid; test: Time constant describing the association profile of calf thymus DNA-drug complexes in 0.1 SHE buffer at 20 degree C after 1 min; format: nucleic-acid assay
Outline: (§3)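 Stopped-flow association to sonicated calf thymus DNA (~10^6 MW) in 0.1 SHE at 20 °C. Final DNA 200 μM base pairs and final drug 10 μM (ratio 0.05); D/P also varied to 0.10 and 0.20. Absorbance followed at the drug's visible maximum. Traces deconvoluted into exponentials by curve stripping; at least six runs analysed separately and averaged. Amplitudes given as % of summed amplitudes.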

[3] = system: Nucleic Acid; test: Time constant describing the association profile of calf thymus DNA-drug complexes in 0.1 SHE buffer at 20 degree C after 2 min; format: nucleic-acid assay; outline: as §3
[4] = system: Nucleic Acid; test: Time constant describing the association profile of calf thymus DNA-drug complexes in 0.1 SHE buffer at 20 degree C after 3 min; format: nucleic-acid assay; outline: as §3
[5] = system: Nucleic Acid; test: Association constant for binding to poly(dA-dT) DNA in 0.01 SHE buffer, measured by ethidium displacement method; format: nucleic-acid assay
Outline: (§4)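 Ethidium displacement in 0.01 SHE buffer with poly(dA-dT) or poly(dG-dC). Association constants corrected for quenching.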

[6] = system: Nucleic Acid; test: Time constant describing the dissociation profile of calf thymus DNA-drug complexes in 0.1 SHE buffer at 20 degree C.; format: nucleic-acid assay; outline: as §2
[7] = system: Nucleic Acid; test: Association constant for binding to poly(dG-dC) DNA in 0.01 SHE buffer, measured by ethidium displacement method; format: nucleic-acid assay; outline: as §4
[8] = system: Nucleic Acid; test: Free drug λmax in 0.1 SHE buffer at the concentration of 50 uM for equilibrium binding to calf thymus DNA
[9] = system: Nucleic Acid; test: Free drug extinction coefficient in 0.1 SHE buffer at the concentration of 50 uM; 9.4 x 10 e-3 epcilonfor equilibrium binding to calf thymus DNA; settings: Bos taurus
[10] = system: Nucleic Acid; test: Percentage of the sum of the amplitudes in the kinetic experiment.; format: nucleic-acid assay; settings: Bos taurus
[11] = system: Nucleic Acid; test: Association constant for binding to poly(dA-dT) DNA in 0.01 SHE buffer, measured by ethidium displacement method for equilibrium binding to calf thymus DNA; format: nucleic-acid assay
[12] = system: Nucleic Acid; test: (§5) Time constant describing the dissociation profile of calf thymus DNA-drug complexes in 0.1 SHE buffer at 20 degree C; format: nucleic-acid assay; outline: as §2
[13] = system: Nucleic Acid; test: Association constant for binding to poly(dG-dC) DNA in 0.01 SHE buffer, measured by ethidium displacement method for equilibrium binding to calf thymus DNA; format: nucleic-acid assay
[14] = system: Nucleic Acid; test: Percentage of the sum of the amplitudes evaluated in the kinetic experiment.; format: functional; settings: Bos taurus; outline: as §2
[15] = system: Nucleic Acid; test: Percentage of the sum of the amplitudes evaluated in the kinetic experiment; format: nucleic-acid assay; settings: Bos taurus
[16] = Fraction of the observed equilibrium absorbance change accounted in the kinetic analysis; outline: as §2
[17] = system: Nucleic Acid; test: as §5; format: nucleic-acid assay; remark: listed apart in the source
Outline: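 Stopped-flow absorbance at 20 °C, read at the visible absorption maxima. The complex was 400 μM sonicated calf thymus DNA (nucleotide pairs) with 20 μM drug in 0.1 SHE, mixed with an equal volume of 20 mM SDS (monomer) in the same buffer. Final: 200 μM DNA bp, 10 μM drug, 10 mM SDS (1 drug : 20 bp). Exponential decay time constants were resolved.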

[18] = system: Nucleic Acid; test: (§6) Fraction of the observed equilibrium absorbance change accounted in the kinetic analysis on rates with DNA-ligand ratio.; format: nucleic-acid assay; settings: Bos taurus
[19] = system: Nucleic Acid; test: as §6; format: functional; settings: Bos taurus
[20] = system: Nucleic Acid; test: as §1; format: functional; settings: Bos taurus; outline: as §2
[21] = system: Nucleic Acid; test: Percentage of the sum of the amplitudes evaluated in the kinetic experiment on rates with DNA-ligand ratio.; format: functional; settings: Bos taurus; outline: as §3
[22] = system: Nucleic Acid; test: Fraction of the observed equilibrium absorbance change accounted in the kinetic analysis or binding of compound to a (dA-dT)-DNA; format: functional; settings: Bos taurus
[23] = system: Nucleic Acid; test: Fraction of the observed equilibrium absorbance change accounted in the kinetic analysis or binding of compound to a (dG-dC)-DNA; format: nucleic-acid assay; settings: Bos taurus
[24] = system: Nucleic Acid; test: Fraction of the observed equilibrium absorbance change accounted in the kinetic analysis or binding of compound to a CT-DNA; format: functional; settings: Bos taurus; outline: as §2
[25] = system: Nucleic Acid; test: (§7) Fraction of the observed equilibrium absorbance change accounted in the kinetic analysis off rates with DNA-ligand ratio.; format: nucleic-acid assay; settings: Bos taurus; outline: as §2
[26] = system: Nucleic Acid; test: as §7; format: functional; settings: Bos taurus; outline: as §2
[27] = system: Nucleic Acid; test: Percentage of the sum of the amplitudes evaluated in the kinetic experiment for binding of compound to a (dI-dC)DNA; format: functional; settings: Bos taurus
[28] = system: Nucleic Acid; test: Percentage of the sum of the amplitudes evaluated in the kinetic experiment for binding of compound to a CT-DNA; format: nucleic-acid assay; settings: Bos taurus; outline: as §2
[29] = system: Nucleic Acid; test: Time constant describing the association profile was studied for binding of compound to a (dA-dT)DNA; format: nucleic-acid assay
[30] = system: Nucleic Acid; test: Time constant describing the association profile was studied for variation on rates with DNA-ligand ratio.; format: nucleic-acid assay; outline: as §3
[31] = system: Nucleic Acid; test: Time constant describing the dissociation profile was studied for binding of compound to a (dA-dT)DNA; format: nucleic-acid assay
[32] = system: Nucleic Acid; test: Time constant describing the dissociation profile was studied for binding of compound to a poly(dA-dT) DNA; format: nucleic-acid assay
[33] = system: Nucleic Acid; test: Time constant describing the dissociation profile was studied for binding of compound to a poly(dG-dC) DNA; format: nucleic-acid assay
[34] = system: Nucleic Acid; test: Time constant describing the association profile was studied for binding of compound to a poly(dA-dT) DNA; format: nucleic-acid assay
[35] = system: Nucleic Acid; test: Percentage of the sum of the amplitudes evaluated in the kinetic experiment for binding of compound to a calf thymus DNA; settings: Bos taurus

Activity ([1]; Bos taurus) | Time constant [2] | Time constant [3] | Time constant [4] | k0 [5] | k0 [7] | λmax (nm) [8] | ε (×10^-3) [9] | Compound | also measured
90 and 80 | 4 ms | 31 ms | 100 ms | 890000 M⁻¹ | 2.4e+06 M⁻¹ | 441 | 10.4 | COc1cc(NS(C)(=O)=O)ccc1Nc1c2ccccc2nc2c(C(=O)NCCO)cccc12 | Time constant [6]: 81 ms and 208 ms
79 and 92 | 3 ms | 15 ms | 66 ms | 2.34e+06 M⁻¹ | 3.98e+06 M⁻¹ | 441 | 11.6 | COc1cc(NS(C)(=O)=O)ccc1Nc1c2ccccc2nc2c(C(=O)NCCCN(C)C)cccc12 | Relative amplitude [10]: 31% and 39% and 55%
– | – | – | – | – | – | 407 | 9.4 | CN(C)CCNC(=O)c1cccc2c(N)c3ccccc3nc12 | T1 [2]: 4 ms; T2 [3]: 19 ms; k0 [11]: 2.24e+07 M⁻¹; T1 [12]: 6 ms; T2 [12]: 28 ms; T3 [12]: 86 ms; T4 [12]: 428 ms; k0 [13]: 5e+07 M⁻¹
77 and 88 | 8 ms | 40 ms | 110 ms | 2.51e+06 M⁻¹ | 3.71e+07 M⁻¹ | 425 | 10.4 | COc1cc(NS(C)(=O)=O)ccc1Nc1c2ccccc2nc2c(C(=O)NCC(O)CO)cccc12 (configuration not stated) | –
62 | 5 ms | 24 ms | 110 ms | 2.45e+07 M⁻¹ | 6.6e+07 M⁻¹ | 442 | 12.9 | COc1cc(NS(C)(=O)=O)ccc1Nc1c2ccccc2nc2c(C(=O)NCCN(C)C)cccc12 | Activity [18]: 62 and 60; Activity [19]: 72; Activity [22]: 25 and 70; Activity [23]: 76 and 99; Activity [24]: 62 and 97; Activity [20]: 97; Activity [25]: 95; Activity [26]: 97; Relative amplitude [27]: 78%; Relative amplitude [28]: 41%; Time constant [29]: 3 ms; Time constant [30]: 5 ms; Time constant [31]: 7 ms; Time constant [32]: 38 ms; Time constant [33]: 1640 ms and 3500 ms; Time constant [34]: 16 ms; Relative amplitude [35]: 64%
69 | 3 ms | 18 ms | 66 ms | 2.19e+07 M⁻¹ | 4.9e+07 M⁻¹ | 441 | 11.6 | COc1cc(NS(C)(=O)=O)ccc1Nc1c2ccccc2nc2c(C(=O)NCCNCCO)cccc12 | Activity [18]: 69 and 60; Activity [19]: 68; Activity [20]: 100

More lines, now with the values behind:

Compound | Activity ([1]; Bos taurus) | Time constant [2] | Time constant [3] | Time constant [4] | k0 [5] | k0 [7] | λmax (nm) [8] | ε (×10^-3) [9] | also measured
COc1cc(NS(C)(=O)=O)ccc1Nc1c2ccccc2nc2c(C(=O)NCCCO)cccc12 | 85 and 72 | 4 ms | 32 ms | 95 ms | 950000 M⁻¹ | 8.12e+06 M⁻¹ | 439 | 10.9 | Relative amplitude [14]: 25% and 35%; Time constant [6]: 58 ms and 157 ms
Nc1c2ccccc2nc2ccccc12 | – | – | – | – | – | – | 399 | 10.1 | Relative amplitude [15]: 15% and 12%; k0 [11]: 1.2e+06 M⁻¹; T1 [12]: 3 ms; T2 [12]: 15 ms; Activity [16]: 50; k0 [13]: 1.4e+06 M⁻¹
COc1cc(NS(C)(=O)=O)ccc1Nc1c2ccccc2nc2ccccc12 | 48 | – | – | – | 290000 M⁻¹ | 260000 M⁻¹ | 434 | 12.1 | Time constant [17]: 2 ms and 6 ms
CNC(=O)c1cccc2c(Nc3ccc(NS(C)(=O)=O)cc3OC)c3ccccc3nc12 | 54 and 79 | 2 ms | 7 ms | – | 350000 M⁻¹ | 1.51e+06 M⁻¹ | 438 | 11.6 | Relative amplitude [10]: 52% [middle of 4 runs]; Time constant [6]: 11 ms and 29 ms
COc1cc(NS(C)(=O)=O)ccc1Nc1c2ccccc2nc2c(C(=O)NCC(=O)NCCNCCO)cccc12 | – | 5 ms | 25 ms | 93 ms | 2.82e+07 M⁻¹ | 6.61e+07 M⁻¹ | 440 | 12.3 | Activity [18]: 74; Activity [19]: 66 and 65; Activity [1]: 66; Activity [20]: 100; Relative amplitude [21]: 33% (2×) and 48% and 37%
